What all share (type): functional, organism-based
Test [1] deals with Human immunodeficiency virus 1. The test is described as follows: Potency evaluated against NNRTI-Resistant HIV-1 strain Gly190Ala. A digest of the protocol: (§1)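 Test compound dilutions in microtiter wells; HIV added at 200-250 CCID50/well and MT4 cells at 3 × 10^4 cells/well (final). Incubated 5 days at 37 °C, 5% CO2. Cytopathic effect of replicating virus read by MTT tetrazolium colorimetry. EC50 is the dose achieving 50% infection.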

Test [2] concerns Human immunodeficiency virus 1. In words: Potency evaluated against NNRTI-Resistant HIV-1 strain Lys103Asn. In short, it runs like this:
as §1

In test [3] the test system is Human immunodeficiency virus 1. The test is described as follows: Potency evaluated against NNRTI-Resistant HIV-1 strain Val106Ala. In short, it runs like this: as §1
Test [4] relates to Human immunodeficiency virus 1. The test is described as follows: Potency evaluated against NNRTI-Resistant HIV-1 strain Tyr181Cys. In short, it runs like this: as §1
Test [5] deals with Human immunodeficiency virus 1. The test is described as follows: Potency evaluated against NNRTI-Resistant HIV-1 strain Leu100Ile. In short, it runs like this: as §1
In test [6] the test system is Human immunodeficiency virus 1. In words: Potency evaluated against wild type HIV-1 strain IIIB. In short, it runs like this:
as §1

Test [7] deals with Human immunodeficiency virus 1. In words: Potency evaluated against NNRTI-Resistant HIV-1 strain Tyr188Leu. A digest of the protocol: as §1

Usually EC50 stands for the concentration that produces a half-maximal response. A lower EC50 goes with a more potent agent. As to `N#Cc1ccc(NC(=S)NC(=N)Cc2c(Cl)cccc2Cl)cc1`, the EC50 was determined as 2 nM in test [1]; 589 nM in test [2]; 382 nM in test [3]; 511 nM in test [4]; 513 nM in test [5]; 3 nM in test [6]. Also, in test [7], the EC50 was 318 nM.
For the compound `N#Cc1ccc(Nc2nc(N)nc(Cc3c(Cl)cccc3Cl)n2)cc1`, the EC50 in test [1] worked out at 1 nM; in test [2], 41 nM; in test [3] it was 26 nM; in test [4], 277 nM; in test [5], 293 nM; in test [6], 2 nM. For the same compound, the response in test [7] was half-maximal at 431 nM (EC50).
Consider `N#Cc1ccc(Nc2nc(N)nc(Cc3c(Cl)ccc4[nH]ccc34)n2)cc1`, for which the EC50 in test [1] worked out at 3 nM; in test [2], 63 nM; in test [3], 63 nM; in test [4] it was 250 nM; in test [5], 1000 nM; in test [6], 3 nM. Besides, in test [7], it took 1000 nM to reach a half-maximal effect (EC50).
As for `N#Cc1ccc(Nc2nc(N)nc(Oc3c(Cl)cccc3Cl)n2)cc1`, the EC50 in test [2] is 79 nM; in test [3], 100 nM; in test [4], 250 nM; in test [5] it was 320 nM; in test [6], 3 nM; in test [7], 320 nM.
Take `Cc1cc(C#N)cc(C)c1Oc1nc(Nc2ccc(C#N)cc2)nc(CO)c1Br`: the EC50 in test [1] came out at 1 nM; in test [2] it was 4 nM; in test [3], 2 nM; in test [4] it was 6 nM; in test [5] it was 2 nM; in test [6], 4 nM. The compound further registered an EC50 in test [7] of 6 nM.
Consider `CC(=O)c1ccc(C)cc1N[C@@H](C(N)=O)c1c(Br)cccc1Br` [(R)-LOVIRIDE], for which the EC50 in test [1] is 2510 nM; in test [2] it was 1260 nM; in test [3], 1000 nM; in test [4], 15800 nM; in test [5] it was 50 nM; in test [6] it was 5 nM. Moreover, the response in test [7] was half-maximal at 50100 nM (EC50).
Turning to `Cc1cc(C)c(Nc2ccnc(Nc3ccc(C#N)cc3)n2)c(C)c1` [DAPIVIRINE], the EC50 in test [1] was 1 nM; in test [2] it was 4 nM; in test [3], 3 nM; in test [4] it was 8 nM; in test [5], 16 nM; in test [6], 1 nM. In addition, in test [7], the EC50 was determined as 40 nM.
For the compound `CC(C)Nc1cccnc1N1CCN(C(=O)c2cc3cc(NS(C)(=O)=O)ccc3[nH]2)CC1` [DELAVIRDINE], the EC50 in test [1] turned out to be 38 nM; in test [2], 1700 nM; in test [3], 2240 nM; in test [4], 1340 nM; in test [5], 3470 nM; in test [6], 16 nM. The same compound yielded a half-maximal effective concentration (EC50) in test [7] of 178 nM.
For the compound `Cc1cc(C#N)cc(C)c1Oc1nc(Nc2ccc(C#N)cc2)nc(N)c1Br` [ETRAVIRINE], the EC50 in test [1] stood at […]; in test [2], […]; in test [3], 2 nM; in test [4], 6 nM; in test [5], 3 nM; in test [6], 20 nM. In test [7], this compound returned an EC50 of 3 nM.
For the compound `Cc1ccnc2c1NC(=O)c1cccnc1N2C1CC1` [NEVIRAPINE], the EC50 turned out to be 3460 nM in test [1]; 2470 nM in test [2]; 2410 nM in test [3]; 5350 nM in test [4]; 638 nM in test [5]; 85 nM in test [6]. In test [7], this compound had an EC50 of over 100000 nM.

The values are drawn from ChEMBL document CHEMBL1148309, “Roles of conformational and positional adaptability in structure-based design of TMC125-R165335 (etravirine) and related non-nucleoside reverse transcriptase inhibitors that are highly potent and effective against wild-type and drug-resistant HIV-1 variants” (J Med Chem, 2004).
